Experiment: Toxicity liver stage against HepG2, at 10uM
Assay type: cell-based
Set-up: test concentration 10 uM, cell line HepG2-A16-CD81EGFP
Conditions: human, HepG2-A16-CD81EGFP cells; read-out: INHIBITION
In short: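 Uninfected HepG2-A16-CD81EGFP cells, 3 × 10^3 per well, 1536-well, plated on prespotted compound at 10 μM final, parasite-free screening media added to match infected plates; puromycin 10 μM positive, DMSO 0.5% negative; run in parallel with 48 h PbLuc assay at 37 °C, 5% CO2; viability by CellTiter-Glo luminescence, normalized to controls.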

Row | Structure (SMILES) | cytotoxicity at 10 µM [%]
1 | Cc1nc(CN2CCCC(N(C)CCOCC(F)(F)F)C2)no1 (stereo not drawn) | -4.92
2 | Cn1c(CO)cnc1SC(C(N)=O)c1ccccc1 (stereo not drawn) | -48.8
3 | CN(C)C(=O)[C@H]1C[C@H]2OCC[C@H]2N(Cc2ccc3ccccc3n2)C1 | -55.9
4 | Cc1nnc2n1CCN(C(=O)c1cc3cc(F)ccc3[nH]1)C2 | 3.28
5 | CC(C)OCCS(=O)(=O)NC1CCN(C2CCCC2)C1 (stereo not drawn) | 1.68
6 | CCSc1ccc(C(=O)N2CCC3(CCC(=O)N(C)C3)CC2)s1 | -11.2
7 | COC(=O)C1CCCN1C(=O)c1ccc(Cl)cc1F (stereo not drawn) | -7.7
8 | O=C(Cn1ccnc1)N1CCCC(OCc2cccnc2)C1 (stereo not drawn) | 2.03
9 | O=C1C(NCc2nnc3n2CCCC3)CCCN1c1ccccc1 (stereo not drawn) | -9.69
10 | CS(=O)(=O)NC1CCCN(C(=O)NCc2ccccc2Cl)C1 (stereo not drawn) | -12.8
11 | CC/N=c1\nc(NCC)nc2n1C(O)(Nc1cccc(Cl)c1Cl)CS2 (stereo not drawn) | 14.1
12 | Cc1ncc2c(n1)CN(C(C(N)=O)c1ccccc1)CC2 (stereo not drawn) | 0.66
13 | OCC1COCCN(Cc2cc(C3CCCCC3)no2)C1 (stereo not drawn) | 6.44
14 | CC(C)(C)OCCN1CCCC1c1nc(Cc2ccc(F)cc2)no1 (stereo not drawn) | -7.1
15 | CN(C)C(=O)c1ccc2c(c1)nc(N1CC[C@H](O)C1)n2C | -18.8
16 | Cc1cccc(C(=O)N2CCC3(CCN(c4cnn(C)c4)C3=O)C2)n1 (stereo not drawn) | 5.05
17 | COc1ccccc1C1Cn2ccnc2CN1Cc1c[nH]nc1C (stereo not drawn) | -3.85
18 | N[C@@H]1CCC[C@@H](Oc2ccc(F)cc2Oc2cccc(F)c2)[C@@H]1O | -22.2
19 | O=C(c1ccc[nH]1)N1CCC2(CC1)C(=O)Nc1ccccc12 | 2.09
20 | O=C1CC(c2cccnc2)C2(CCN(S(=O)(=O)C3CC3)CC2)N1 (stereo not drawn) | -2.29
21 | CN(C)C(=O)c1cc2c(nc1NCC1CC1)CCNCC2 | 8.39

Row | Structure (SMILES) | cytotoxicity at 10 µM [%]
22 | CN(CC1COc2ccccc2O1)C(=O)NCCCn1ccnc1 (stereo not drawn) | -5.54
23 | Cc1nn(C)c(N(C)C)c1CNCC(O)COc1cccc(F)c1 (stereo not drawn) | 6.2
24 | O=C(N1CCOCC1)N1C[C@@H]2CC[C@H]1CN(C1Cc3ccccc3C1)C2 | -4.55
25 | NC(=O)c1ccc(CNC(=O)NCc2cc[nH]n2)cc1 | 12.3
26 | CCc1ccc(C(=O)N2CCN(CCS(C)(=O)=O)CC2)o1 | -8.03
27 | CC(CNC(=O)c1cnccn1)Oc1ccc(F)cc1 (stereo not drawn) | -2.55
28 | CCOc1ccc(CNCc2cccnc2N(C)C)cc1 | -6.5
29 | CC(=O)N1CCCC(c2ccc3sc(N)nc3n2)C1 (stereo not drawn) | 0.248
30 | NS(=O)(=O)CC1CCCN1CCOc1ccccc1F (stereo not drawn) | 3.98
31 | O[C@@H]1CN(c2nc3ccccc3o2)CC[C@H]1c1ccc2c(c1)OCO2 | 5.36
32 | Cc1ccc2c(n1)N(C)CCN(C(=O)NC(C)C)C2 | -3.38
33 | CCCc1ccc2oc(C(=O)N3CCC(O)CC3)c(C)c2c1 | 0.361
34 | CCCc1n[nH]c(C2CN(C(=O)c3ccco3)CCO2)n1 (stereo not drawn) | -2.7
35 | Nc1nccc(C2CCN(CCO)C2)n1 (stereo not drawn) | 0.51
36 | CCc1nc(C)ncc1C(=O)N1CC(=O)N(C)c2ccccc21 | 6.62
37 | CSc1nccc(N2CCC(NCc3ccc4c(c3)OCO4)CC2)n1 | -3.4
38 | CCCn1ccnc1CNC(=O)C1COc2cc(OC)ccc2C1 (stereo not drawn) | 1.61
39 | CCOc1ccnc(N2CCN(C(=O)c3ccoc3C)CC2)n1 | -0.463
40 | COCCC1(C(=O)O)CCCN(C(=O)c2cc(C)oc2C)C1 (stereo not drawn) | -5.89
41 | O=C(Nc1ccccc1Oc1cccc(F)c1)C1CCS(=O)(=O)C1 (stereo not drawn) | 2.64
42 | Cc1noc(C)c1CCC(=O)NCC1(O)CCN(c2ccccn2)C1 (stereo not drawn) | 2.12

Row | Structure (SMILES) | cytotoxicity at 10 µM [%]
43 | Cc1ccccc1N1CCN(C(=O)c2cscn2)C(C)C1 (stereo not drawn) | 0.403
44 | COc1ccc(Cl)cc1CCNC(=O)NCc1ccncc1 | 2.53
45 | Cc1[nH]c2c(C)ccc(C)c2c1CC(=O)NCc1csc(N(C)C)n1 | -6.65
46 | Cc1cc(N2CCN(C(=O)c3cnn(C(C)C)c3)CC2)nc(N)n1 | -2.82
47 | CC(C)(C)c1nccc(N2CCCCC2CNS(C)(=O)=O)n1 (stereo not drawn) | -2.84
48 | CSCC(CCO)Nc1nc(C(F)F)nc2ccccc12 (stereo not drawn) | -5.52
49 | Cc1noc(C(C)C)c1C(=O)NCC(c1cccc(F)c1)N(C)C (stereo not drawn) | -7.46
50 | Cc1[nH]ncc1C(=O)NCC(CO)Cc1ccc(Cl)cc1 (stereo not drawn) | -0.0785
51 | Cc1nc(CN2CCCN(CC(=O)N(C)CCC#N)CC2)no1 | 6.28
52 | Cc1noc(C)c1CN1CCO[C@H]2[C@H](Oc3ccccn3)CC[C@@H]21 | -6.69
53 | COCc1ncc(CN2CCN(C)C(=O)C2C)cn1 (stereo not drawn) | 1.31
54 | CCCc1cc(NCCCC2CCOC2)n2nccc2n1 (stereo not drawn) | -0.247
55 | Cn1c(=O)oc2cc(S(=O)(=O)N3CCCCC3)c(Cl)cc21 | 19
56 | c1ccc(Cc2n[nH]c(C3CCOC3)n2)cc1 (stereo not drawn) | 1.06
57 | CN(C)S(=O)(=O)N1C[C@@H]2C[C@H](C(=O)NCc3ccccc3)[C@H](C1)O2 | 4.09
58 | CCc1oc(C(=O)OC)cc1Cn1cccc(C(F)(F)F)c1=O | -2.13
59 | Cc1noc(C)c1CN(C)C(=O)NC1CCOCC1 | -14.8
60 | N#Cc1ccccc1C(=O)N1C[C@@H]2CC[C@H]1CN(Cc1ccccc1)C2 | 1.43
61 | COc1ccc(OC)c(CNCc2ccnc(N3CCOCC3)c2)c1 | 1.27
62 | CCOCc1cncc2c1CCN(C(=O)c1cccc(C#N)c1)C2 | 3.55
63 | Cc1nc(C)n(CC2CCCCN2c2ncnc3ccsc23)n1 (stereo not drawn) | -2.04

Row | Structure (SMILES) | cytotoxicity at 10 µM [%]
64 | Cc1ccc(-n2cc(C(=O)N3CCn4c(C)nnc4C3)nn2)cc1 | -141
65 | CNC(=O)C(C)(C)N(C)C(=O)c1cc(COc2ccccc2OC)[nH]n1 | -5.12
66 | CCN(Cc1cccc(Cl)c1)Cc1ncc(C(C)(C)C)o1 | 11.2
67 | CC(C)Oc1ccc(C(=O)N2CCC(Nc3cccnn3)CC2)cn1 | -31
68 | O=C(NC1CCOCC1)C1CC(=O)N(Cc2ccccn2)C1 (stereo not drawn) | -0.0985
69 | Cc1c(C(=O)N2C[C@@H](CN(C)CCO)[C@@H](CO)C2)sc2ccccc12 | -11
70 | CCCNC(=O)CNc1ccccc1OCCC(=O)OC | 8.95
71 | Cn1cccc1C(=O)N1CCN(Cc2ccncc2)c2ncccc2C1 | -0.395
72 | COc1nn(C)cc1C(=O)NCC(=O)NCc1cccnc1 | -6.32
73 | Cc1cccc(CN2C[C@@H]3CCCO[C@@H]3[C@H](Nc3ccccn3)C2)n1 | 0.939
74 | Cc1cccc(CN2CCc3c(COCC(=O)N(C)C)nn(C)c3C2)n1 | -120
75 | OCc1csc(N2CCN(Cc3cccc(F)c3)CC2)n1 | -4.9
76 | CC(C)S(=O)(=O)NCc1cccnc1Oc1ccc(F)cc1F | 5.98
77 | Nc1nccc(-c2c[nH]nc2C2CCCCC2)n1 | 36.5
78 | NCC1CCN(C2CCN(c3ccc(-c4ccco4)cc3)CC2)C1 (stereo not drawn) | 93.9
79 | CCc1cnc(N2CC3(CCN(Cc4ccsc4)C3)C2)nc1 | 2.98
80 | Cc1ccc(C)c(-n2nnnc2SCN2CCCCC2=O)c1 | -47.3
81 | C[C@@H]1CN(C(=O)Nc2cccc(OC(F)F)c2)CC(C(N)=O)O1 (stereo partly drawn) | 5.52
82 | N#Cc1ccc(OCC(O)CN2CCc3cncnc3C2)cc1 (stereo not drawn) | -8.61
83 | O=C(O)C(c1ccc2c(c1)OCO2)N1CCCC1 (stereo not drawn) | -3.04

Reference: ChEMBL document CHEMBL4513216, “Probing the Open Global Health Chemical Diversity Library for Multistage-Active Starting Points for Next-Generation Antimalarials” (ACS Infect Dis, 2020)
